Reference: ChEMBL document CHEMBL4725355, “Design, Synthesis, and Preclinical Evaluation of 3-Methyl-6-(5-thiophenyl)-1,3-dihydro-imidazo[4,5-b]pyridin-2-ones as Selective GluN2B Negative Allosteric Modulators for the Treatment of Mood Disorders” (J Med Chem, 2020)
Converted amounts (≈) assume the structure as drawn.

Experiments:
[1] = Solubility of compound in simulated gastric fluid at pH 1.2 measured after 3 days; type: physicochemical; settings: time 3 day
In short: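 Solubility in aqueous buffer at pH 2 and pH 7, and in simulated gastric and intestinal fluids.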

[2] = Metabolic stability in rat liver microsomes assessed as extraction ratio at 1 uM after 5 to 60 mins in presence of NADPH by LC-MS/MS analysis; type: ADME, Microsome; settings: time 5-60 min, read-out: ERH
In short: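 Human and rat liver microsomes, run in duplicate; stability reported as microsomal extraction ratio.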

Cytochrome P450 3A4 [3] = biological target: T1, Cytochrome P450 3A4 (Homo sapiens, UniProt P08684); experiment: Inhibition of CYP3A4 in human liver microsomes using nifedipine as substrate measured after 15 mins by LC-MS/MS analysis; type: ADME
In short: (§1)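 Human liver microsomes incubated with isoform-specific probe substrates and the test compound at concentrations up to 20 µM. IC50 derived from inhibition of metabolite formation; mean of two independent experiments, with known specific inhibitors as positive controls.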

[4] = Ratio of Cmax in Sprague-Dawley rat at 125 mg/kg, po administered via gavage after 24 hrs using HPMC formulation by LC-MS/MS analysis to EC70 for ex vivo receptor occupancy at GluN2B in po dosed Sprague-Dawley rat assessed as 3-[3H] 1-(azetidin-1-yl)-2-[6-(4-fluoro-3-methyl-phenyl)pyrrolo[3,2-b]pyridin-1-yl]-ethanone labelling; type: ADME, organism-based
[5] = Half life in mouse at 2.5 mg/kg, po by LC-MS/MS analysis; type: ADME, organism-based; settings: in vivo
[6] = AUC (0 to 24 hrs) in Sprague-Dawley rat at 250 mg/kg, po administered via gavage after 24 hrs using nanosuspension formulation by LC-MS/MS analysis; type: ADME, organism-based; design: route oral, dose 250 mg/kg, time <=24; settings: in vivo
In short: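 Single oral gavage dose to male Sprague Dawley rats, 3 per dose level. Vehicles were a standard suspension in 5% HPMC (125, 250, 500 or 1000 mg/kg) or a nanosuspension (API:polymer 4:1), with stock diluted in vehicle on the day of dosing (100, 250 or 500 mg/kg). Blood was sampled at time points from 0.5 to 24 h.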

[7] = Negative allosteric modulation of human GluN1a/GluN2D receptor expressed in CHO cells assessed as inhibition of glutamate and glycine-induced calcium flux preincubated for 5 mins followed by glutamate and glycine addition and measured after 5 mins by calcium 5 dye based FLIPR assay; type: cell-based
In short: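 Tet-On CHO T-Rex cells expressing hGluN1a with GluN2A, 2B, 2C or 2D, plated at 20,000 cells/well and induced 24 h before the assay in the presence of ketamine. Cells loaded 1 h at room temperature with Calcium 5 dye, pH 7.4 HEPES buffer. Compound added 5 min, then glutamate (~EC80) plus 10 µM glycine for 5 min; FLIPR fluorescence normalized to control wells. Three independent runs in duplicate (two for some).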

[8] = AUC (infinity) in monkey at 0.1 mg/kg, iv by LC-MS/MS analysis; type: ADME, organism-based, Macaca mulatta; design: time infinity, route intravenous, dose 0.1 mg/kg; settings: rhesus monkey, in vivo
Cytochrome P450 2D6 = Cytochrome P450 2D6 (Homo sapiens, UniProt P10635); experiment: Inhibition of CYP2D6 in human liver microsomes using dextromethorphan as substrate measured after 15 mins by LC-MS/MS analysis; type: ADME; in short: as §1
[9] = Volume of distribution at steady state in dog at 0.1 mg/kg, iv by LC-MS/MS analysis; type: ADME, organism-based, Canis lupus familiaris; settings: in vivo, read-out: Vdss
[10] = Oral bioavailability in mouse at 2.5 mg/kg by LC-MS/MS analysis; type: ADME, organism-based; settings: in vivo
[11] = Ex vivo receptor occupancy at GluN2B in Sprague-Dawley rat assessed as 3-[3H] 1-(azetidin-1-yl)-2-[6-(4-fluoro-3-methyl-phenyl)pyrrolo[3,2-b]pyridin-1-yl]-ethanone labelling at 3 mg/kg, po measured after 6 hrs by autoradiography; type: functional
In short: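 Rats dosed orally at 3 mg/kg in 20% HP-β-CD; brains taken at 0.5, 2 and 6 h. Ex vivo autoradiography of brain slices with the ³H pyrrolo[3,2-b]pyridine GluN2B tracer. Labelling expressed relative to matching brain areas of vehicle-treated animals; n=2, ± SEM.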

[12] = Drug level in Sprague-Dawley rat brain cortex at 0.03 mg/kg, iv after 5 to 120 mins by LC-MS/MS analysis; type: ADME, organism-based; settings: in vivo, time 5-120 min
In short: (§2)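 Single i.v. dose of 0.03 mg/kg in 50% (w/v) PEG/water, pH 7.4; rats n=3 per group, killed at 5, 10, 30, 60 and 120 min. Cerebellum, cortex, striatum and hippocampus dissected, weighed and homogenized; drug quantified by LC-MS/MS and normalized to tissue weight. P<0.05 taken as significant versus cerebellum.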

[13] = Tmax in dog at 0.5 mg/kg, po by LC-MS/MS analysis; type: ADME, organism-based, Canis lupus familiaris; settings: in vivo
[14] = Cmax in monkey at 0.5 mg/kg, po by LC-MS/MS analysis; type: ADME, organism-based, Macaca mulatta; design: route oral, dose 0.5 mg/kg; settings: rhesus monkey, in vivo
[15] = Drug level in Sprague-Dawley rat brain hippocampus at 0.03 mg/kg, iv after 60 min by LC-MS/MS analysis; type: ADME, organism-based; settings: read-out: Drug uptake; in short: as §2
[16] = Intrinsic clearance in dog liver microsomes at 1 uM after 5 to 60 mins in presence of NADPH by LC-MS/MS analysis; type: ADME, Canis lupus familiaris, Microsome; settings: time 5-60 min, read-out: CLH
[17] = AUC (infinity) in Sprague-Dawley rat at 0.5 mg/kg, iv by LC-MS/MS analysis; type: ADME, organism-based; design: route intravenous, time infinity, dose 0.5 mg/kg; settings: in vivo
In short: (§3)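 Rat PK with IV and PO dosing, n=3. The usual doses were 0.5 mg/kg IV and 2.5 mg/kg PO in 20% HP-β-CD. One compound was instead given at 0.1 mg/kg IV and 0.5 mg/kg PO.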

[18] = Half life in Sprague-Dawley rat at 0.5 mg/kg, iv by LC-MS/MS analysis; type: ADME, organism-based; settings: in vivo
Cytochrome P450 3A4 [19] = biological target: T1, Cytochrome P450 3A4; experiment: Time-dependent inhibition of CYP3A4 in human liver microsomes at 10 uM using testosterone as substrate by LC-MS/MS analysis; type: ADME
In short: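 CYP3A4 time-dependent inhibition in human liver microsomes. The compound (0.4 to 10 μM) was tested with and without 30 min preincubation. IC50 was taken from percent activity remaining versus vehicle, averaged over two independent experiments. A >2-fold IC50 shift after preincubation was the threshold for time-dependent inhibition.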

[20] = Clearance in Sprague-Dawley rat at 0.5 mg/kg, iv by LC-MS/MS analysis; type: ADME, organism-based; settings: in vivo; in short: as §3
Cytochrome P450 2C9 = Cytochrome P450 2C9 (Homo sapiens, UniProt P11712); experiment: Inhibition of CYP2C9 in human liver microsomes using tolbutamide as substrate measured after 15 mins by LC-MS/MS analysis; type: ADME; in short: as §1
[21] = Cmax in mouse at 2.5 mg/kg, po by LC-MS/MS analysis; type: ADME, organism-based; design: route oral, dose 2.5 mg/kg; settings: in vivo
[22] = Half life in Sprague-Dawley rat at 2.5 mg/kg, po by LC-MS/MS analysis; type: ADME, organism-based; settings: in vivo
[23] = Solubility of compound in 20% hydroxypropyl-beta-cyclodextrin; type: physicochemical
In short: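 Solubility of the compound assessed in dosing excipients, including 30% SBE-β-CD, 50% PEG-400 and 20% HP-β-CD. The aim was a solution usable for rat dosing; the 20% HP-β-CD formulation was checked for a 0.1 mg/mL solution to support a 0.5 mg/kg dose.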

[24] = AUC (infinity) in dog at 0.5 mg/kg, po by LC-MS/MS analysis; type: ADME, organism-based, Canis lupus familiaris; design: time infinity, route oral, dose 0.5 mg/kg; settings: in vivo

T1 sequence (P08684 whole entry, canonical isoform): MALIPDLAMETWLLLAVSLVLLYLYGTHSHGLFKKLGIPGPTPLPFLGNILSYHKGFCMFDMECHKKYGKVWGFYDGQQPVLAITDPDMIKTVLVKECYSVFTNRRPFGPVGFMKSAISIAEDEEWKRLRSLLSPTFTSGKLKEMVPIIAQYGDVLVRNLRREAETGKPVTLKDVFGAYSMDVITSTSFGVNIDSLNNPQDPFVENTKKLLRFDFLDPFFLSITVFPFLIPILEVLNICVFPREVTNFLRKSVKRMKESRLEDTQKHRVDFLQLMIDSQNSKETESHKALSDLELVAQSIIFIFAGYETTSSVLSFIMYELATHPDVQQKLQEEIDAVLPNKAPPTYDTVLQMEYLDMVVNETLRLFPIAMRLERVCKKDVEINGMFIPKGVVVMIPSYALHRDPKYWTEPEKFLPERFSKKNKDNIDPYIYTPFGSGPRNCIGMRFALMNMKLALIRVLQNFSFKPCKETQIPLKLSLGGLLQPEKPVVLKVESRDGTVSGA
Sequence of Cytochrome P450 2D6 (P10635 whole entry): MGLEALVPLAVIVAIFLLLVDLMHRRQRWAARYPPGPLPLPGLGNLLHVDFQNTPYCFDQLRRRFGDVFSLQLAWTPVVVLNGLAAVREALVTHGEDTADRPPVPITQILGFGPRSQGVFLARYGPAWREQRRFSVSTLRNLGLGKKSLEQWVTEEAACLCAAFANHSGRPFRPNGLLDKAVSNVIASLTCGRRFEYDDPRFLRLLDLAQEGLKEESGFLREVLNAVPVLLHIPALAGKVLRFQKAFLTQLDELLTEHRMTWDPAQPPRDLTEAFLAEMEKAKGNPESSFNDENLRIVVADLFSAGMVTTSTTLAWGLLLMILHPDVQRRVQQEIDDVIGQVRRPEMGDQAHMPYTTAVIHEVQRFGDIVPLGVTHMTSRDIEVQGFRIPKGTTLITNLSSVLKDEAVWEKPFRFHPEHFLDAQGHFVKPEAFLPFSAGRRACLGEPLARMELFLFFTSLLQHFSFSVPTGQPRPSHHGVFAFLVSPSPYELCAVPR
Sequence of Cytochrome P450 2C9 (P11712 whole entry): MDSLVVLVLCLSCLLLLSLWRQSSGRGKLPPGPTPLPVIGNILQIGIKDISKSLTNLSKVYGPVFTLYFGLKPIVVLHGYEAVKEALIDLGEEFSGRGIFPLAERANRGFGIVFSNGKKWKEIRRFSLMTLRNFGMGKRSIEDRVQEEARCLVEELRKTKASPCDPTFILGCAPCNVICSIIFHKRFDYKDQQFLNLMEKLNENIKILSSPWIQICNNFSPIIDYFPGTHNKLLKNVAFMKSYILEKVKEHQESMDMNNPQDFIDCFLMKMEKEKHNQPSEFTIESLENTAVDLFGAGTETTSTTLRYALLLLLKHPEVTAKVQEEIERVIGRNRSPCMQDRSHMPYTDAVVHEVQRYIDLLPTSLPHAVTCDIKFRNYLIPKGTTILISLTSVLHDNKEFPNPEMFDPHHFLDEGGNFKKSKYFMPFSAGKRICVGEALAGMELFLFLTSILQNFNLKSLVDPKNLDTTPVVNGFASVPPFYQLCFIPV

For `Cn1c(=O)n(CC(=O)N2CCC2)c2cc(-c3ccc(C(F)(F)F)s3)cnc21`, the solubility at 72 h [1] was 4.4 µM (≈ 1.74 µg/mL), the hepatic extraction ratio at 1 µM [2] was less than 0.17 and the IC50 (Cytochrome P450 3A4 [3]) was greater than 50 µM. It also gave a Ratio [4] of 6, a half-life [5] of 2.4 h and an AUC(0-t) [6] of 86400 ng·h/mL. The IC50 [7] was greater than 10 µM, the AUC(0-inf) [8] was 190 ng·h/mL and the IC50 (Cytochrome P450 2D6) was 15 µM. It also gave a Vd [9] of 0.8 L/kg, a bioavailability [10] of 69% and an Occ [11] of 31%. For the same molecule, the Drug uptake [12] was “Active”, the Tmax [13] was 0.25 h and the Cmax [14] was 167 ng/mL. The concentration at 1 h [15] was 20.9 ng/mL, the microsomal CLint at 1 µM [16] was 14.7 µL/min/mg and the AUC(0-inf) [17] was 277 ng·h/mL. The half-life [18] was 0.8 h, the TDI (Cytochrome P450 3A4 [19]) was “Not Active” and the clearance [20] was 30 mL/min/kg. For the same molecule, the IC50 (Cytochrome P450 2C9) was greater than 50 µM, the Cmax [21] was 413 ng/mL and the half-life [22] was 2.2 h. The solubility [23] was less than 1000 µg/mL and the AUC(0-inf) [24] was 268 ng·h/mL.
